Measured values taken from ChEMBL document CHEMBL1649137, “Genetic analysis of factors affecting susceptibility of Bacillus subtilis to daptomycin” (2009).
Converted amounts (≈) assume the structure as drawn.

How the values were obtained:
Bacillus subtilis [1] = assay: Induction of sdpI gene expression in Bacillus subtilis W168 by microarray analysis; type: functional
Procedure, shortened: (§1)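 W168 grown in Ca2+-supplemented Mueller-Hinton broth at 37°C to OD600 0.4, split, and one half exposed to 1 μg/ml daptomycin for 20 min. Total RNA from three biological replicates; cDNA labeled with Alexa Fluor 555/647 and co-hybridized at 42°C for 16–18 h. Genes with summed intensity <20 or SD > mean were dropped. Fold change is treated/untreated signal, from ≥6 spot measurements.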

Bacillus subtilis [2] = assay: Antibacterial activity against liaH and sigW gene-deficient Bacillus subtilis CU1065 mutant by liquid growth inhibition assay; type: functional
Procedure, shortened: (§2)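 Daptomycin MIC by liquid growth inhibition. Overnight cultures diluted 1:100, grown to mid-log, rediluted to 5 × 10^5 CFU/ml in Mueller-Hinton broth with 50 mg/liter Ca2+. At least 10 concentrations near the predicted MIC, plus a no-drug control, added at start; 200 μl. OD600 read every 20 min for 24 h at 37°C with shaking. Inhibition: 24 h OD600 <0.05. MIC is the mode of at least triplicates.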

Bacillus subtilis [3] = assay: Induction of ydjP gene expression in Bacillus subtilis W168 by microarray analysis; type: functional; procedure, shortened: as §1
Bacillus subtilis [4] = assay: Antibacterial activity against sigMWX and pspA gene-deficient Bacillus subtilis CU1065 mutant by liquid growth inhibition assay; type: functional; procedure, shortened: as §2
Bacillus subtilis [5] = assay: Antibacterial activity against sigWM gene-deficient Bacillus subtilis CU1065 double mutant by liquid growth inhibition assay; type: functional; procedure, shortened: as §2
Bacillus subtilis [6] = assay: Antibacterial activity against mprF and ugtP gene-deficient Bacillus subtilis CU1065 mutant by liquid growth inhibition assay; type: functional; procedure, shortened: as §2
Bacillus subtilis [7] = assay: Antibacterial activity against liaIHGFSR gene-deficient Bacillus subtilis W168 mutant by liquid growth inhibition assay; type: functional; procedure, shortened: as §2
Bacillus subtilis [8] = assay: Antibacterial activity against liaIH gene-deficient Bacillus subtilis W168 mutant by liquid growth inhibition assay; type: functional; procedure, shortened: as §2
Bacillus subtilis [9] = assay: Induction of liaS gene expression in Bacillus subtilis W168 by microarray analysis; type: functional; procedure, shortened: as §1
Bacillus subtilis [10] = assay: Induction of yuaG gene expression in Bacillus subtilis W168 by microarray analysis; type: functional; procedure, shortened: as §1
Bacillus subtilis [11] = assay: Antibacterial activity against liaH and pspA gene-deficient Bacillus subtilis CU1065 mutant by liquid growth inhibition assay; type: functional; procedure, shortened: as §2
Bacillus subtilis [12] = assay: Decrease in fabHB gene expression in Bacillus subtilis W168 by microarray analysis; type: functional; procedure, shortened: as §1
Bacillus subtilis [13] = assay: Decrease in fabHA gene expression in Bacillus subtilis W168 by microarray analysis; type: functional; procedure, shortened: as §1
Bacillus subtilis [14] = assay: Increase in yfiC gene expression in Bacillus subtilis W168 by microarray analysis
Bacillus subtilis [15] = assay: Antibacterial activity against mprF and pspA gene-deficient Bacillus subtilis CU1065 mutant by liquid growth inhibition assay; type: functional; procedure, shortened: as §2
Bacillus subtilis [16] = assay: Antibacterial activity against wild-type Bacillus subtilis; type: functional; procedure, shortened: as §2
Bacillus subtilis [17] = assay: Antibacterial activity against ywnE gene-deficient Bacillus subtilis CU1065 mutant by liquid growth inhibition assay; type: functional; procedure, shortened: as §2
Bacillus subtilis [18] = assay: Antibacterial activity against sigXM gene-deficient Bacillus subtilis CU1065 double mutant by liquid growth inhibition assay; type: functional; procedure, shortened: as §2
Bacillus subtilis [19] = assay: Induction of liaH gene expression in Bacillus subtilis W168 by microarray analysis; type: functional; procedure, shortened: as §1
Bacillus subtilis [20] = assay: Antibacterial activity against Bacillus subtilis W168 mutant with alteration in membrane composition at 25 degC by liquid growth inhibition assay; type: functional
Procedure, shortened: (§3)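 Mid-log cells diluted to 5 × 10^5 CFU/ml in Mueller-Hinton broth with 50 mg/liter Ca2+. At least 10 concentrations near the predicted MIC, plus an untreated control, present from the start. Growth followed by OD600. Inhibition: final 24 h OD600 <0.05. MIC is the mode of at least triplicates.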

Bacillus subtilis [21] = assay: Induction of rodA gene expression in Bacillus subtilis W168 by microarray analysis; type: functional; procedure, shortened: as §1
Bacillus subtilis [22] = assay: Decrease in yxeM gene expression in Bacillus subtilis W168 by microarray analysis; type: functional; procedure, shortened: as §1
Bacillus subtilis [23] = assay: Antibacterial activity against Bacillus subtilis CU1065 harboring IPTG-induced pgsA by liquid growth inhibition assay; type: functional; procedure, shortened: as §2
Bacillus subtilis [24] = assay: Decrease in rpsT gene expression in Bacillus subtilis W168 by microarray analysis; type: functional; procedure, shortened: as §1
Bacillus subtilis [25] = assay: Decrease in degR gene expression in Bacillus subtilis W168 by microarray analysis; type: functional; procedure, shortened: as §1
Bacillus subtilis [26] = assay: Decrease in yitI gene expression in Bacillus subtilis W168 by microarray analysis; type: functional; procedure, shortened: as §1
Bacillus subtilis [27] = assay: Antibacterial activity against des gene-deficient Bacillus subtilis W168 mutant with alteration in membrane composition at 25 degC by liquid growth inhibition assay; type: functional; procedure, shortened: as §3
Bacillus subtilis [28] = assay: Induction of maf gene expression in Bacillus subtilis W168 by microarray analysis; type: functional; procedure, shortened: as §1
Bacillus subtilis [29] = assay: Antibacterial activity against psd gene-deficient Bacillus subtilis CU1065 mutant by liquid growth inhibition assay; type: functional; procedure, shortened: as §2
Bacillus subtilis [30] = assay: Antibacterial activity against liaIH, mprF and pspA gene-deficient Bacillus subtilis CU1065 mutant by liquid growth inhibition assay; type: functional; procedure, shortened: as §2
Bacillus subtilis [31] = assay: Antibacterial activity against liaIH and mprF gene-deficient Bacillus subtilis W168 mutant by liquid growth inhibition assay; type: functional; procedure, shortened: as §2
Bacillus subtilis [32] = assay: Antibacterial activity against mprF gene-deficient Bacillus subtilis CU1065 mutant by liquid growth inhibition assay; type: functional; procedure, shortened: as §2
Bacillus subtilis [33] = assay: Antibacterial activity against sigX gene-deficient Bacillus subtilis CU1065 mutant by liquid growth inhibition assay; type: functional; procedure, shortened: as §2
Bacillus subtilis [34] = assay: Induction of liaG gene expression in Bacillus subtilis W168 by microarray analysis; type: functional; procedure, shortened: as §1
Bacillus subtilis [35] = assay: Induction of yvrL gene expression in Bacillus subtilis W168 by microarray analysis; type: functional
Procedure, shortened: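 W168 cultures in Mueller-Hinton broth with 50 mg/liter Ca2+, 37°C with shaking, grown to mid-log phase (OD600 0.4) from a 1:1,000 overnight dilution. Split: one half given 1 μg/ml daptomycin for 20 min, the other left untreated. Total RNA from three biological replicates; cDNA labeled with Alexa Fluor 555 or 647 and hybridized 16 to 18 h at 42°C. Induction = treated/untreated signal intensity, duplicate spots on three arrays.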

Bacillus subtilis [36] = assay: Antibacterial activity against liaF gene-deficient Bacillus subtilis W168 mutant by liquid growth inhibition assay; type: functional; procedure, shortened: as §2
Bacillus subtilis [37] = assay: Antibacterial activity against sigW gene-deficient Bacillus subtilis CU1065 mutant by liquid growth inhibition assay; type: functional; procedure, shortened: as §2
Bacillus subtilis [38] = assay: Decrease in yvpB gene expression in Bacillus subtilis W168 by microarray analysis; type: functional; procedure, shortened: as §1
Bacillus subtilis [39] = assay: Induction of bcrC gene expression in Bacillus subtilis W168 by microarray analysis; type: functional; procedure, shortened: as §1
Bacillus subtilis [40] = assay: Antibacterial activity against sigMWX and liaIH gene-deficient Bacillus subtilis CU1065 mutant by liquid growth inhibition assay; type: functional; procedure, shortened: as §2
Bacillus subtilis [41] = assay: Decrease in yisY gene expression in Bacillus subtilis W168 by microarray analysis; type: functional; procedure, shortened: as §1
Bacillus subtilis [42] = assay: Antibacterial activity against yhcYZ gene-deficient Bacillus subtilis CU1065 mutant by liquid growth inhibition assay; type: functional; procedure, shortened: as §2
Bacillus subtilis [43] = assay: Decrease in hutM gene expression in Bacillus subtilis W168 by microarray analysis; type: functional; procedure, shortened: as §1
Bacillus subtilis [44] = assay: Decrease in yvzA gene expression in Bacillus subtilis W168 by microarray analysis; type: functional; procedure, shortened: as §1
Bacillus subtilis [45] = assay: Decrease in yvkN gene expression in Bacillus subtilis W168 by microarray analysis; type: functional; procedure, shortened: as §1
Bacillus subtilis [46] = assay: Antibacterial activity against pspA gene-deficient Bacillus subtilis CU1065 mutant by liquid growth inhibition assay; type: functional; procedure, shortened: as §2
Bacillus subtilis [47] = assay: Antibacterial activity against des gene-deficient Bacillus subtilis W168 mutant by liquid growth inhibition assay; type: functional; procedure, shortened: as §2
Bacillus subtilis [48] = assay: Antibacterial activity against psd and mprF gene-deficient Bacillus subtilis CU1065 mutant by liquid growth inhibition assay; type: functional; procedure, shortened: as §2
Bacillus subtilis [49] = assay: Induction of liaR gene expression in Bacillus subtilis W168 by microarray analysis; type: functional; procedure, shortened: as §1
Bacillus subtilis [50] = assay: Induction of yebC gene expression in Bacillus subtilis W168 by microarray analysis; type: functional; procedure, shortened: as §1

SMILES: CCCCCCCCCC(=O)N[C@@H](Cc1c[nH]c2ccccc12)C(=O)N[C@H](CC(N)=O)C(=O)N[C@@H](CC(=O)O)C(=O)N[C@@H]1C(=O)NCC(=O)N[C@@H](CCCN)C(=O)N[C@@H](CC(=O)O)C(=O)N[C@H](C)C(=O)N[C@@H](CC(=O)O)C(=O)NCC(=O)N[C@H](CO)C(=O)N[C@@H]([C@H](C)CC(=O)O)C(=O)N[C@@H](CC(=O)c2ccccc2N)C(=O)O[C@@H]1C
- fold change (FC) (Bacillus subtilis [1]): 8.9
- MIC (Bacillus subtilis [2]): 0.3 µg/mL (≈ 0.185 µM)
- fold change (FC) (Bacillus subtilis [3]): 2
- MIC (Bacillus subtilis [4]): 0.5 µg/mL (≈ 0.309 µM)
- MIC (Bacillus subtilis [5]): 0.7 µg/mL (≈ 0.432 µM)
- MIC (Bacillus subtilis [6]): 0.6 µg/mL (≈ 0.37 µM)
- MIC (Bacillus subtilis [7]): 0.3 µg/mL (≈ 0.185 µM)
- MIC (Bacillus subtilis [8]): 0.4 µg/mL (≈ 0.247 µM)
- fold change (FC) (Bacillus subtilis [9]): 126
- fold change (FC) (Bacillus subtilis [10]): 2
- MIC (Bacillus subtilis [11]): 0.2 µg/mL (≈ 0.123 µM)
- fold change (FC) (Bacillus subtilis [12]): 2.8
- fold change (FC) (Bacillus subtilis [13]): 2.3
- fold change (FC) (Bacillus subtilis [14]): 3.5
- MIC (Bacillus subtilis [15]): 0.5 µg/mL (≈ 0.309 µM)
- MIC (Bacillus subtilis [16]): 1 µg/mL (≈ 0.617 µM)
- MIC (Bacillus subtilis [17]): 1 µg/mL (≈ 0.617 µM)
- MIC (Bacillus subtilis [18]): 0.6 µg/mL (≈ 0.37 µM)
- fold change (FC) (Bacillus subtilis [19]): 1336
- MIC (Bacillus subtilis [20]): 0.7 µg/mL (≈ 0.432 µM)
- fold change (FC) (Bacillus subtilis [21]): 2.7
- fold change (FC) (Bacillus subtilis [22]): 0.4
- MIC (Bacillus subtilis [23]): 1 µg/mL (≈ 0.617 µM)
- fold change (FC) (Bacillus subtilis [24]): 0.5
- fold change (FC) (Bacillus subtilis [25]): 0.5
- fold change (FC) (Bacillus subtilis [26]): 2.9
- MIC (Bacillus subtilis [27]): 0.4 µg/mL (≈ 0.247 µM)
- fold change (FC) (Bacillus subtilis [28]): 2.5
- MIC (Bacillus subtilis [29]): 1 µg/mL (≈ 0.617 µM)
- MIC (Bacillus subtilis [30]): 0.2 µg/mL (≈ 0.123 µM)
- MIC (Bacillus subtilis [31]): 0.2 µg/mL (≈ 0.123 µM)
- MIC (Bacillus subtilis [32]): 0.5 µg/mL (≈ 0.309 µM)
- MIC (Bacillus subtilis [33]): 1 µg/mL (≈ 0.617 µM)
- fold change (FC) (Bacillus subtilis [34]): 283
- fold change (FC) (Bacillus subtilis [35]): 535
- MIC (Bacillus subtilis [36]): 1 µg/mL (≈ 0.617 µM)
- MIC (Bacillus subtilis [37]): 0.8 µg/mL (≈ 0.494 µM)
- fold change (FC) (Bacillus subtilis [38]): 14
- fold change (FC) (Bacillus subtilis [39]): 3.1
- MIC (Bacillus subtilis [40]): 0.2 µg/mL (≈ 0.123 µM)
- fold change (FC) (Bacillus subtilis [41]): 0.5
- MIC (Bacillus subtilis [42]): 0.8 µg/mL (≈ 0.494 µM)
- fold change (FC) (Bacillus subtilis [43]): 3.2
- fold change (FC) (Bacillus subtilis [44]): 10
- fold change (FC) (Bacillus subtilis [45]): 26
- MIC (Bacillus subtilis [46]): 1 µg/mL (≈ 0.617 µM)
- MIC (Bacillus subtilis [47]): 0.9 µg/mL (≈ 0.555 µM)
- MIC (Bacillus subtilis [48]): 0.9 µg/mL (≈ 0.555 µM)
- fold change (FC) (Bacillus subtilis [49]): 75
- fold change (FC) (Bacillus subtilis [50]): 3.6
